Drawing on PubChem BioAssay AID504414 (Broad Institute, 2011), this text covers inhibition for 31 compounds.

Among all 330,000 compounds or so, about 55 (0.02%) were called active. This excerpt belongs to a sample that is enriched for actives. Unmarked numbers belong to inactive results.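 The calls were made as follows: active = highest replicate inhibition of at least 40%; inactive = the rest.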

For this assay, the target named is Golgi-associated PDZ and coiled-coil motif-containing protein (Homo sapiens) (UniProt Q9HD26). The experiment in a line: CAL PDZ peptide-binding inhibitors, primary screen, biochemical, fluorescence polarization, Cer-tagged CAL PDZ, HTS (AID 504414).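 Also: plate controls were DMSO neutral control wells for no effect and unlabeled competitor peptide control wells for full effect.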 Conditions: purified CAL PDZ, TMR-peptide fluorescence polarization, 1 h; at 20 µM; active compounds read high. A digest of the protocol: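 System: tagged CAL PDZ domain. Schedule: 1 h room-temperature incubation prior to read. Signal: fluorescence polarization (mP). Measure: percent inhibition from loss of millipolarization.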
Usually inhibition stands for the change of the read-out against control, counted positive when it falls. Consider `Cc1ccc(NC(=O)C2CC2c2ccccc2)cc1` (stereo unspecified), for which the inhibition was -0.307%.
Regarding `CCOc1ccc(N(CC(=O)Nc2cccc(OC)c2)S(C)(=O)=O)cc1`, the inhibition was 0.31%.
In the case of `CC1CCCN(C(=O)Cn2c(=O)oc3ccccc32)C1` (stereo unspecified), the inhibition is 0.481%.
With `O=C1NC(c2ccccc2)CCC1(Cl)Cl` (stereo unspecified), the inhibition was -0.102%.
As for `CCN(CC)c1ccc(C(=O)c2cnc(/N=C/N(C)C)s2)cc1`, the inhibition is -0.472%.
Regarding `COc1ccc(/C=N/N=C/c2c[nH]c(=O)c(C#N)c2Nc2ccccc2)cc1`, the inhibition is -5.96%.
On to `CCc1cccc(NC(=S)N(CCN(C)C)C2CCN(C(C)C)CC2)c1`, for which the inhibition was -0.435%.
Take `O=C(NNS(=O)(=O)c1ccc(F)cc1)c1cnccn1`: the inhibition was -2.25%.
As to `Clc1cc(-c2ccc(/C=N/n3cnnc3)o2)ccc1Br`, the inhibition was -4.91%.
In the case of `COc1cc2ccccc2cc1C(=O)Nc1ccc(NC(=O)c2cccs2)cc1`, the inhibition is -1.38%.
Next, `COC(C(=O)Nc1ccc(S(=O)(=O)Nc2ccc(C)c(C)c2)cc1)c1ccccc1` (stereo unspecified): -3.38%.
Turning to `CC(C)c1cc(N=O)cc(C(C)C)c1O`, the inhibition was -0.56%.
As to `O=C1CSc2ccc(S(=O)(=O)NCc3ccccc3)cc2N1`, the inhibition was -0.383%.
Take `O=C(C1CC(=O)N(C2CCCCC2)C1)N1CCN(c2ccccc2)CC1` (stereo unspecified): the inhibition is -3.07%.
With `CCOC(=O)c1nc(-c2ccc3c(c2)OCO3)[nH]c1C`, the inhibition is -0.475%.
Consider `CC1CN(C(=S)Nc2ccc(Br)cc2Cl)CC(C)O1` (stereo unspecified), for which the inhibition is 0.196%.
For the compound `Cc1ccc(C(=O)NN(CCC#N)C2=NS(=O)(=O)c3ccccc32)cc1`, the inhibition is -0.552%.
Turning to `CCOc1ccc(OCC(=O)OC(C)C(=O)NC2CCCCC2C)cc1` (stereo unspecified), the inhibition is -1.17%.
In the case of `Cc1csc(SCC(=O)N(c2ccccc2)C(C)C)n1`, the inhibition was -2.45%.
Regarding `Cc1cccc(OCCNC(=S)NC(=O)c2cccnc2)c1`, the inhibition was -1.24%.
Regarding `COC(=O)c1cc(C(=O)N(Cc2ccccc2)c2ccccn2)cc([N+](=O)[O-])c1`, the inhibition was -1.95%.
With `CC(OC(=O)c1ccc(-n2cnnn2)cc1)C(=O)NCc1ccccc1` (stereo unspecified), the inhibition was -0.615%.
Turning to `O=C1COc2c1ccc(O)c2O`, the inhibition is -0.377%.
For `Cc1ccccc1OCCC(=O)OCC(=O)NCCc1ccc(S(N)(=O)=O)cc1`, the inhibition was -0.918%.
With `CCOc1cc(C(=O)N(Cc2ccccc2)c2ccc(C)cc2)ccc1OCC(=O)N1CCOCC1`, the inhibition is -0.206%.
For the compound `Cc1ccccc1NC(=O)CCOc1ccccc1`, the inhibition is -0.379%.
Regarding `Cc1cccc(-n2nc3c(c2NC(=O)c2cc4ccccc4o2)CS(=O)(=O)C3)c1`, the inhibition is -2.7%.
In the case of `O=C(O)CCC(=O)Nc1ccc(OCC2CCCO2)cc1` (stereo unspecified), the inhibition is -0.764%.
For the compound `CN(CCc1cn[nH]c1)C(=O)CC1C(=O)NCCN1Cc1cccc(Oc2ccccc2)c1` (stereo unspecified), the inhibition is 0.0148%.
Regarding `O=C(C1CCCO1)N1CCN(S(=O)(=O)c2ccc(Br)cc2)CC1` (stereo unspecified), the inhibition is -0.919%.
As to `O=C(/C=C/c1ccccc1[N+](=O)[O-])OCC(=O)N1CCCC1`, the inhibition was -0.608%.
